# Measured values: ChEMBL document CHEMBL4339192, “De Novo Designed Amphipathic α-Helical Antimicrobial Peptides Incorporating Dab and Dap Residues on the Polar Face To Treat the Gram-Negative Pathogen, Acinetobacter baumannii” (J Med Chem, 2019)
# Where a SMILES comes first, the peptide text is derived from it. [ ]: non-standard residue; d: D form. dOrn = NCCC[C@@H](N)C(=O)O
# Columns and labels:
# Format in all cases: functional
# Acinetobacter baumannii [1] = experiment: Antibacterial activity against polymyxin B/colistin-resistant Acinetobacter baumannii M89941 measured after 24 hrs by microtiter dilution method
# Summary of the method: (§1)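 Broth microdilution in Mueller-Hinton (MH) medium. […] Plates were incubated 24 h at 37 °C. MIC was the lowest peptide concentration that inhibited growth, based on three sets of replicates.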
# Acinetobacter baumannii [2] = experiment: Antibacterial activity against polymyxin B/colistin-resistant Acinetobacter baumannii M89955 measured after 24 hrs by microtiter dilution method; summary of the method: as §1
# Acinetobacter baumannii [3] = experiment: Antibacterial activity against polymyxin B/colistin-resistant Acinetobacter baumannii M89953 measured after 24 hrs by microtiter dilution method; summary of the method: as §1
# Acinetobacter baumannii [4] = experiment: Antibacterial activity against polymyxin B/colistin-resistant Acinetobacter baumannii M89952 measured after 24 hrs by microtiter dilution method; summary of the method: as §1
# Acinetobacter baumannii [5] = experiment: Antibacterial activity against polymyxin B/colistin-resistant Acinetobacter baumannii M89951 measured after 24 hrs by microtiter dilution method; summary of the method: as §1
# Acinetobacter baumannii [6] = experiment: Antibacterial activity against polymyxin B/colistin-resistant Acinetobacter baumannii M89963 measured after 24 hrs by microtiter dilution method; summary of the method: as §1
# Acinetobacter baumannii [7] = experiment: Antibacterial activity against polymyxin B/colistin-resistant Acinetobacter baumannii M89949 measured after 24 hrs by microtiter dilution method; summary of the method: as §1
# Acinetobacter baumannii [8] = experiment: Antibacterial activity against Acinetobacter baumannii 649 measured after 24 hrs by microtiter dilution method; settings: Acinetobacter baumannii, 649, 24 h; summary of the method: as §1
# Acinetobacter baumannii [9] = experiment: Antibacterial activity against Acinetobacter baumannii isolate 1035794 measured after 24 hrs by microtiter dilution method; settings: isolate 1035794, 24 h; summary of the method: as §1
# Acinetobacter baumannii [10] = experiment: Antibacterial activity against Acinetobacter baumannii isolate 952654 measured after 24 hrs by microtiter dilution method; settings: isolate 952654, 24 h; summary of the method: as §1
# Acinetobacter baumannii [11] = experiment: Antibacterial activity against Acinetobacter baumannii isolate 964304 measured after 24 hrs by microtiter dilution method; settings: isolate 964304, 24 h; summary of the method: as §1
# Acinetobacter baumannii [12] = experiment: Antibacterial activity against Acinetobacter baumannii isolate 1002956 measured after 24 hrs by microtiter dilution method; settings: isolate 1002956, 24 h; summary of the method: as §1
# Acinetobacter baumannii [13] = experiment: Antibacterial activity against Acinetobacter baumannii isolate 968886 measured after 24 hrs by microtiter dilution method; settings: isolate 968886, 24 h; summary of the method: as §1
# Acinetobacter baumannii [14] = experiment: Antibacterial activity against Acinetobacter baumannii isolate 1007660 measured after 24 hrs by microtiter dilution method; settings: isolate 1007660, 24 h; summary of the method: as §1
# Acinetobacter baumannii [15] = experiment: Antibacterial activity against Acinetobacter baumannii isolate 965463 measured after 24 hrs by microtiter dilution method; settings: isolate 965463, 24 h; summary of the method: as §1
# Acinetobacter baumannii [16] = experiment: Antibacterial activity against Acinetobacter baumannii isolate 1021371 measured after 24 hrs by microtiter dilution method; settings: isolate 1021371, 24 h; summary of the method: as §1
# Acinetobacter baumannii [17] = experiment: Antibacterial activity against Acinetobacter baumannii isolate 963659 measured after 24 hrs by microtiter dilution method; settings: isolate 963659, 24 h; summary of the method: as §1
# Acinetobacter baumannii [18] = experiment: Antibacterial activity against Acinetobacter baumannii isolate 1010282 measured after 24 hrs by microtiter dilution method; settings: isolate 1010282, 24 h; summary of the method: as §1
# Acinetobacter baumannii [19] = experiment: Antibacterial activity against Acinetobacter baumannii isolate 961997 measured after 24 hrs by microtiter dilution method; settings: isolate 961997, 24 h; summary of the method: as §1
# Acinetobacter baumannii [20] = experiment: Antibacterial activity against Acinetobacter baumannii isolate 963618 measured after 24 hrs by microtiter dilution method; settings: isolate 963618, 24 h; summary of the method: as §1
# Acinetobacter baumannii [21] = experiment: Antibacterial activity against Acinetobacter baumannii isolate 1035166 measured after 24 hrs by microtiter dilution method; settings: isolate 1035166, 24 h; summary of the method: as §1
# Acinetobacter baumannii [22] = experiment: Antibacterial activity against Acinetobacter baumannii isolate 1001611 measured after 24 hrs by microtiter dilution method; settings: isolate 1001611, 24 h; summary of the method: as §1
# Acinetobacter baumannii [23] = experiment: Antibacterial activity against Acinetobacter baumannii isolate 1018887 measured after 24 hrs by microtiter dilution method; settings: isolate 1018887, 24 h; summary of the method: as §1
# Acinetobacter baumannii [24] = experiment: Antibacterial activity against Acinetobacter baumannii isolate 9383370 measured after 24 hrs by microtiter dilution method; settings: isolate 9383370, 24 h; summary of the method: as §1
# Acinetobacter baumannii [25] = experiment: Antibacterial activity against Acinetobacter baumannii isolate 1017395 measured after 24 hrs by microtiter dilution method; settings: isolate 1017395, 24 h; summary of the method: as §1
# Acinetobacter baumannii [26] = experiment: Antibacterial activity against Acinetobacter baumannii 649 measured after 24 hrs in presence of 25% human serum by microtiter dilution method; settings: Acinetobacter baumannii, 649, 24 h
# Summary of the method: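 Blood strain 649 was tested by MH broth microdilution with and without 25% (v/v) human serum added to the medium. The test used a final inoculum of 5 × 10^5 cfu/mL and incubation at 37 °C. The ratio is the MIC in serum over the MIC in MH alone.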
# Acinetobacter baumannii [27] = experiment: Antibacterial activity against Acinetobacter baumannii isolate 1010245 measured after 24 hrs by microtiter dilution method; settings: isolate 1010245, 24 h; summary of the method: as §1
# Acinetobacter baumannii [28] = experiment: Antibacterial activity against Acinetobacter baumannii isolate 977751 measured after 24 hrs by microtiter dilution method; settings: isolate 977751, 24 h; summary of the method: as §1
molecule,measurement,setting,value
COLISTIN,MIC,Acinetobacter baumannii [1],> 28 µM
same,MIC,Acinetobacter baumannii [2],> 28 µM
same,MIC,Acinetobacter baumannii [3],> 28 µM
same,MIC,Acinetobacter baumannii [4],> 28 µM
same,MIC,Acinetobacter baumannii [5],> 28 µM
same,MIC,Acinetobacter baumannii [6],> 28 µM
same,MIC,Acinetobacter baumannii [7],> 28 µM
CC(=O)N[C@H](CCCCN)C(=O)N[C@H](CC(C)C)C(=O)N[C@H](CCCN)C(=O)N[C@H](CO)C(=O)N[C@H](CC(C)C)C(=O)N[C@H](CC(C)C)C(=O)N[C@H](CCCN)C(=O)N[C@@H](C(=O)N[C@H](CC(C)C)C(=O)N[C@H](CO)C(=O)N[C@H](CCCN)C(=O)N[C@H](C)C(=O)N[C@H](CCCCN)C(=O)N[C@H](C)C(=O)N[C@H](C)C(=O)N[C@H](CCCCN)C(=O)N[C@H](CC(C)C)C(=O)N[C@H](CCCN)C(=O)N[C@@H](C(=O)N[C@H](CC(C)C)C(=O)N[C@H](CC(C)C)C(=O)N[C@H](CCCN)C(=O)N[C@H](C)C(=O)N[C@H](CC(C)C)C(=O)N[C@H](CO)C(=O)N[C@H](CCCN)C(N)=O)[C@H](C)O)[C@H](C)O (Ac-[dK][dL][dOrn][dS][dL][dL][dOrn][dT][dL][dS][dOrn][dA][dK][dA][dA][dK][dL][dOrn][dT][dL][dL][dOrn][dA][dL][dS][dOrn]-NH2),MIC,"Acinetobacter baumannii [1]; M89941, 24 h",0.7 µM
same,MIC,"Acinetobacter baumannii [2]; M89955, 24 h",0.4 µM
same,MIC,"Acinetobacter baumannii [3]; M89953, 24 h",0.4 µM
same,MIC,"Acinetobacter baumannii [5]; M89951, 24 h",0.7 µM
same,MIC,"Acinetobacter baumannii [6]; M89963, 24 h",0.4 µM
same,MIC,Acinetobacter baumannii [8],0.4 µM
same,MIC,"Acinetobacter baumannii [7]; M89949, 24 h",0.7 µM
CC(=O)N[C@H](CCCCN)C(=O)N[C@H](CC(C)C)C(=O)N[C@H](CCCCN)C(=O)N[C@H](CO)C(=O)N[C@H](CC(C)C)C(=O)N[C@H](CC(C)C)C(=O)N[C@H](CCCCN)C(=O)N[C@@H](C(=O)N[C@H](CC(C)C)C(=O)N[C@H](CO)C(=O)N[C@H](CCCCN)C(=O)N[C@H](C)C(=O)N[C@H](CCCCN)C(=O)N[C@H](C)C(=O)N[C@H](C)C(=O)N[C@H](CCCCN)C(=O)N[C@H](CC(C)C)C(=O)N[C@H](CCCCN)C(=O)N[C@@H](C(=O)N[C@H](CC(C)C)C(=O)N[C@H](CC(C)C)C(=O)N[C@H](CCCCN)C(=O)N[C@H](C)C(=O)N[C@H](CC(C)C)C(=O)N[C@H](CO)C(=O)N[C@H](CO)C(N)=O)[C@H](C)O)[C@H](C)O (Ac-[dK][dL][dK][dS][dL][dL][dK][dT][dL][dS][dK][dA][dK][dA][dA][dK][dL][dK][dT][dL][dL][dK][dA][dL][dS][dS]-NH2),MIC,Acinetobacter baumannii [9],1.4 µM
same,MIC,Acinetobacter baumannii [10],1.4 µM
same,MIC,Acinetobacter baumannii [11],1.4 µM
same,MIC,Acinetobacter baumannii [12],0.7 µM
same,MIC,"Acinetobacter baumannii [1]; M89941, 24 h",0.7 µM
same,MIC,Acinetobacter baumannii [13],0.7 µM
same,MIC,"Acinetobacter baumannii [2]; M89955, 24 h",0.7 µM
same,MIC,Acinetobacter baumannii [14],0.7 µM
same,MIC,Acinetobacter baumannii [15],0.7 µM
same,MIC,Acinetobacter baumannii [16],1.4 µM
same,MIC,Acinetobacter baumannii [17],1.4 µM
same,MIC,Acinetobacter baumannii [18],1.4 µM
same,MIC,"Acinetobacter baumannii [3]; M89953, 24 h",1.5 µM
same,MIC,Acinetobacter baumannii [19],1.4 µM
same,MIC,Acinetobacter baumannii [20],0.7 µM
same,MIC,"Acinetobacter baumannii [4]; M89952, 24 h",0.7 µM
same,MIC,Acinetobacter baumannii [21],1.4 µM
same,MIC,"Acinetobacter baumannii [5]; M89951, 24 h",0.7 µM
same,MIC,Acinetobacter baumannii [22],0.7 µM
same,MIC,Acinetobacter baumannii [23],1.4 µM
same,MIC,Acinetobacter baumannii [24],0.7 µM
same,MIC,Acinetobacter baumannii [25],1.4 µM
same,MIC,"Acinetobacter baumannii [6]; M89963, 24 h",0.7 µM
same,MIC,Acinetobacter baumannii [26],0.7 µM
same,MIC,Acinetobacter baumannii [27],0.7 µM
same,MIC,Acinetobacter baumannii [8],0.7 µM
same,MIC,"Acinetobacter baumannii [7]; M89949, 24 h",0.7 µM
same,MIC,Acinetobacter baumannii [28],0.7 µM
